The source of these data is ChEMBL document CHEMBL4382201 (J Med Chem, 2018).

In brackets after ≈: the same amount, converted by molar mass. Activity calls are given as the source filed them. The rule behind the calls is not given here.

Series [1] has as its system DNA. Put plainly: Induction of DNA cross-linking activity in human CLL-derived lymphocytes assessed as increase in gammaH2AX formation at 5 to 20 uM after 24 hrs by flow cytometry. It is filed as functional, cell-based. A digest of the protocol: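 Primary CLL lymphocytes from 5 patients were treated at 5-20 µM for 24 h. γH2AX was quantified by flow cytometry.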
Series [2] in a line: Drug level in DMSO-d6/PBS buffer treated with (3-(((2-Amino-3-methoxy-3-oxopropyl)thio)methyl)-4-(bis(2-chloroethyl)amino)phenyl)boronic Acid assessed as compound formation after 10 days in presence of GSH by IT-TOF mass analysis. It is filed as physicochemical. The conditions noted are these: 240 h.
Series [3] has as its system dsDNA. Put plainly: Induction of DNA-interstanded-cross-link formation in [32P]-labeled 49-mer duplex DNA (unknown origin) at 1 mM in absence of H2O2 after 16 hrs by PAGE relative to control. It is filed as functional. A digest of the protocol:
(§1)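 A 32P-labelled 49-mer, annealed with 1.5 equiv complement (65 °C for 3 min in 10 mM potassium phosphate pH 7, 100 mM NaCl, then slow cooling), was used at 1.0 µM before final dilution. Duplex was mixed with compound (final 1 mM), NaCl and potassium phosphate pH 8, with or without H2O2. Incubation 16 h at room temperature, formamide quench, then 20% denaturing PAGE.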

Series [4] has as its system Panel NCI-60 (60 carcinoma cell lines). Put plainly: Growth inhibition of human NCI60 cells at 10 uM after 48 hrs by SRB assay relative to control. In kind it is functional, cell-based. A digest of the protocol:
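NCI-60 one-dose screen: cells exposed to 10 µM for 48 h at 37 °C, 5% CO2, 100% humidity. Percent growth is given relative to the no-drug control and the time-zero cell count.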

Series [5] relates to MDA-MB-468. Put plainly: Growth inhibition of human MDA-MB-468 cells after 48 hrs by […]. It is filed as functional, cell-based. The conditions noted are these: MDA-MB-468, 48 h. On the technique in general: Polarisation of emitted light reports the rotation of a fluorescent probe.
In series [6] the test system is dsDNA. Put plainly: Induction of DNA-interstanded-cross-link formation in [32P]-labeled 49-mer duplex DNA (unknown origin) at 1 mM in presence of H2O2 after 16 hrs by PAGE relative to control. It is filed as functional. A digest of the protocol:
as §1

A short description of series [7]: Solubility of the compound in PBS buffer at 10 mM at pH 7.4 by UV-based analysis. In kind it is physicochemical. A digest of the protocol:
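Compound (10 mM DMSO stock) was diluted into pH 7.4 buffer (ethanolamine/KH2PO4/potassium acetate/KCl) to a final 5% DMSO. After sonication and 18 h agitation the mixture was filtered and scanned by UV at 230-800 nm. Solubility was calculated from calibration plots made in 20% acetonitrile buffer, in quadruplicate, with solubility standards on each plate.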

A further series deals with CCRF-CEM. Put plainly: Growth inhibition of human CCRF-CEM cells after 48 hrs by SRB assay. It is filed as functional. A digest of the protocol:
(§2)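 NCI-60 five-dose screen at 100 µM, 10 µM, 1 µM, 100 nM and 10 nM. Incubation 48 h at 37 °C, 5% CO2, 100% humidity. Growth was expressed relative to the no-drug control and to the time-zero cell number, and GI50 was derived from these values.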
(In SRB staining, fixed cells bind dye roughly in proportion to their protein.)

Another series has as its system K562. Put plainly: Growth inhibition of human K562 cells after 48 hrs by SRB assay. In kind it is functional. Particulars: K562, 48 h. A digest of the protocol: as §2
In another series the test system is MOLT-4. Put plainly: Growth inhibition of human MOLT4 cells after 48 hrs by SRB assay. In kind it is functional. Particulars: MOLT-4, 48 h. A digest of the protocol:
as §2

The next series has as its system RPMI-8226. Put plainly: Growth inhibition of human RPMI8226 cells after 48 hrs by SRB assay. In kind it is functional. The conditions noted are these: RPMI-8226, 48 h. A digest of the protocol: as §2
The subject of the next series is SR. Put plainly: Growth inhibition of human SR cells after 48 hrs by SRB assay. It is filed as functional. A digest of the protocol:
as §2

A further series concerns HOP-92. Put plainly: Growth inhibition of human HOP92 cells after 48 hrs by SRB assay. The conditions noted are these: HOP-92, 48 h. It is filed as functional. A digest of the protocol:
as §2

Another series deals with HT-29. Put plainly: Growth inhibition of human HT-29 cells after 48 hrs by SRB assay. It is filed as functional. The conditions noted are these: HT-29, 48 h. A digest of the protocol:
as §2

Another series concerns SNB-75. Put plainly: Growth inhibition of human SNB75 cells after 48 hrs by SRB assay. It is filed as functional. The conditions noted are these: SNB-75, 48 h. A digest of the protocol:
as §2

A further series relates to Malme-3M. Put plainly: Growth inhibition of human MALME-3M cells after 48 hrs by SRB assay. In kind it is functional. A digest of the protocol: as §2
The next series has as its system IGROV-1. Put plainly: Growth inhibition of human IGROV1 cells after 48 hrs by SRB assay. It is filed as functional. Particulars: IGROV-1, 48 h. A digest of the protocol:
as §2

The subject of a further series is SK-OV-3. Put plainly: Growth inhibition of human SKOV3 cells after 48 hrs by SRB assay. In kind it is functional. The conditions noted are these: SK-OV-3, 48 h. A digest of the protocol: as §2
Series [8] relates to MDA-MB-468. Put plainly: Growth inhibition of human MDA-MB-468 cells after 48 hrs by SRB assay. In kind it is functional. Particulars: MDA-MB-468, 48 h. A digest of the protocol:
as §2

Another series has as its system MCF7. Put plainly: Growth inhibition of human MCF7 cells after 48 hrs by SRB assay. The conditions noted are these: MCF7, 48 h. It is filed as functional. A digest of the protocol:
as §2

Series [9] can be described thus: Drug metabolism in PBS buffer assessed as 4-(bis(2-chloroethyl)amino)phenylboronic acid formation at pH 6 to 7 after 48 hrs.
A short description of series [10]: Drug metabolism in DMSO-d6/PBS buffer assessed as 2-((2-chloroethyl)(4-(4,4,5,5-tetramethyl-1,3,2-dioxaborolan-2-yl)phenyl)amino)ethanol formation after 10 days in presence of GSH by IT-TOF mass analysis.
A short description of series [11]: Drug metabolism in DMSO-d6/PBS buffer assessed as 4-(bis(2-chloroethyl)amino)phenylboronic acid formation after 10 days in presence of GSH by IT-TOF mass analysis.
A further series has as its system Lymphocyte. Put plainly: Induction of apoptosis in human lymphocytes at 10 uM after 24 hrs by Annexin V-FITC/propidium iodide-staining based flow cytometry. In kind it is cell-based. A digest of the protocol: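 Normal PBMCs from 3 donors were isolated on Ficoll and treated at 10 µM. Apoptosis was measured by annexin V-FITC/PI flow cytometry against time-matched untreated controls.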

The test system of series [12] is DNA. Put plainly: Induction of DNA cross-linking activity in human CLL-derived lymphocytes assessed as increase in gammaH2AX formation at 1 uM after 24 hrs by flow cytometry. It is filed as functional, cell-based. A digest of the protocol:
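Primary CLL lymphocytes from 3 patients were treated for 24 h at 10 µM or 1 µM, depending on compound. H2AX phosphorylation (% γH2AX) was measured by flow cytometry.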
For orientation: In flow cytometry, cells or beads pass a laser one at a time.

Series [13] in a line: Drug level in DMSO-d6/PBS buffer treated with N,N-bis(2-chloroethyl)-4-(4,4,5,5-tetramethyl-1,3,2-dioxaborolan-2-yl)aniline assessed as compound formation after 10 days in presence of GSH by IT-TOF mass analysis. It is filed as physicochemical. The conditions noted are these: 240 h.
Series [14] is described as follows: Drug level in DMSO-d6/PBS buffer treated with 4-(bis(2-chloroethyl)amino)phenylboronic acid assessed as compound formation after 10 days in presence of GSH by IT-TOF mass analysis. In kind it is physicochemical. Particulars: 240 h.

Consider `CC1(C)OB(c2ccc(CO)cc2)OC1(C)C`, for which the result in the series with DNA [1] was inactive.

In the case of `COC(=O)C1CSCc2cc(B(O)O)ccc2N(CCO)CCN1` (centres undefined), the Drug uptake entry in series [2] is reported as “Active”.

On to `COC(=O)C(CSCc1cc(B2OC(C)(C)C(C)(C)O2)ccc1N(CCCl)CCCl)NC(=O)OC(C)(C)C` (centres undefined), for which the Activity with dsDNA [3] is < 5%. In [4], the “growth inhibition (GI)” value was “inactive”.

On to `N[C@@H](Cc1ccc(N(CCCl)CCCl)cc1)C(=O)O` [MELPHALAN], for which the Activity with dsDNA [3] was 4.9%. Moreover, half-maximal inhibition in the series with MDA-MB-468 [5] (IC50) was put at 48.7 µM.

Turning to `CC1(C)OB(c2ccc(N(CCCl)CCCl)c([N+](=O)[O-])c2)OC1(C)C`, the results for the Activity in the series with dsDNA [3] and with dsDNA [6] were 1.5 to 15% and < 9%, respectively. Also, the concentration in solution in [7] (solubility) was 380 µM (≈ 148 µg/mL). In series [4], the “growth inhibition (GI)” value was “inactive”. For the same molecule, it took 92.8 µM to reach half-maximal inhibition in the series on MDA-MB-468 [5] (IC50).

In the case of `N[C@H](Cc1cn(Cc2cc(B(O)O)ccc2N(CCCl)CCCl)c2ccccc12)C(=O)O`, the results for the Activity in the series on dsDNA [3] and in the series with dsDNA [6] were 1.5 to 15% and < 65%, respectively. The “growth inhibition (GI)” value in series [4] was “inactive”.

As for `CCCCOC(=O)C(NC(=O)OC(C)(C)C)c1cn(Cc2cc(B3OC(C)(C)C(C)(C)O3)ccc2N(CCCl)CCCl)c2ccccc12` (centres undefined), in the series on dsDNA [3], the Activity is < 5%. Besides, in series [4], the “growth inhibition (GI)” value is “inactive”.

Consider `Cc1cc(N(CCCl)CCCl)ccc1B1OC(C)(C)C(C)(C)O1`, for which the GI50 (usually the concentration giving 50% growth inhibition) with CCRF-CEM was 2.9 µM; with K562, 5.48 µM; in the series with MOLT-4, 2.6 µM; in the series on RPMI-8226, 12 µM; with SR, 0.49 µM; in the series with HOP-92 it was 13.3 µM. In addition, the concentration for 50% growth inhibition (GI50) came to 14.7 µM with HT-29; 10.1 µM in the series with SNB-75; 13.6 µM in the series with Malme-3M; 16.1 µM with IGROV-1; 4.62 µM with SK-OV-3; 7.88 µM with MDA-MB-468 [8]. Moreover, in the series on MCF7, the GI50 worked out at 3.86 µM. In addition, the Activity is 1.5 to 15% with dsDNA [3] and < 65% with dsDNA [6]. Besides, in series [7], the concentration in solution (solubility) came to 24 µM (≈ 8.59 µg/mL). Besides, the midpoint of inhibition in the series with MDA-MB-468 [5], the IC50, lay at 48.3 µM.

`CC1(C)OB(c2ccc(N(CCCl)CCCl)cc2)OC1(C)C`: the Drug metabolism entry in series [9], in series [10] and in [11] was “Metabolite detected” in each case. Further, the results for the Activity with dsDNA [3] and with dsDNA [6] were 1.5 to 15% and < 65%, respectively. Besides, the results for the GI50 with SR and with MDA-MB-468 [8] were 0.63 µM and 1.6 µM, respectively. For the same molecule, the concentration in solution in series [7] (solubility) came to 167 µM (≈ 57.5 µg/mL). The IC50 – broadly, the point on the concentration scale where inhibition reaches its midpoint – in the series on MDA-MB-468 [5] was 24.6 µM.

As for `COc1cc(N(CCCl)CCCl)ccc1B1OC(C)(C)C(C)(C)O1`, the Activity in the series on dsDNA [3] was 8%; in the series with dsDNA [6] it was < 65%; in the series with Lymphocyte, “Non-Toxic”. In addition, in series [7], the solubility (commonly the concentration that dissolves in the medium under given conditions) amounted to 50 µM (≈ 18.7 µg/mL). In addition, the outcome in the series on DNA [12] was Active. Besides, the IC50 with MDA-MB-468 [5] stood at 34.4 µM.

For the molecule `N[C@H](CSCc1cc(B(O)O)ccc1N(CCO)CCCl)C(=O)O`, in [2], the Drug uptake result was “Active”.

`CC1(C)OB(c2ccc(N(CCO)CCCl)cc2)OC1(C)C`: in [13], the Drug uptake result is recorded as “Active”.

As to `OCCN(CCCl)c1ccc(B(O)O)cc1`, the Drug uptake entry in series [14] was “Active”.

As for `O=C(O)CCCc1ccc(N(CCCl)CCCl)cc1` [CHLORAMBUCIL], the Activity in the series with dsDNA [3] stood at 5.7%. In the series with MDA-MB-468 [5], this molecule showed an IC50 of 34.4 µM.

As to `COC(=O)C1CSCc2cc(B(O)O)ccc2N(CCCl)CCN1` (centres undefined), the Drug uptake result in series [2] is “Active”.
